Screening results deposited in PubChem by several laboratories.
Most compounds without a hit are left out; they make up all but 2.1% or so of the library.
PP1 counter: PP1-alpha phosphatase inhibitors, primary screen, counter-screen for PP5 inhibitor project, biochemical, fluorescence, OMFP substrate, single point; purified PP1alpha; Serine/threonine-protein phosphatase PP1-alpha catalytic subunit (Homo sapiens), P62136; AID 2235, 2010; hit rate 0.9% among 320,000; inhibition, % at 6.7 µM;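 active = inhibition above the mean inhibition of all tested compounds plus 3 SD, computed separately for each screening campaign, cut at about 15% in these data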
TDP2 inh: human TDP2 enzyme inhibitors, primary screen, biochemical, epi absorbance, recombinant enzyme. Tyrosyl-DNA phosphodiesterase 2 (Homo sapiens), O95551. T5PNP hydrolysis, p-nitrophenol absorbance 415 nm. inhibition, % at 12.8 µM. hit rate 0.34% among 370,000;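 active = inhibition above the mean of all tested compounds plus 3 SD, set per campaign, cut at about 25% in these data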;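 also: 0% = DMSO with enzyme and 100% = buffer with substrate but no TDP2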
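System – recombinant human TDP2 · Quantity – TDP2 enzyme at 120 nM final · Doses – single concentration, 12.8 µM nominal, with 1% DMSO · Incubation – 2 h at 37 °C · Measured by – epi absorbance of p-nitrophenol freed from T5PNP by hydrolysis · Read-out – % inhibition relative to enzyme-containing and enzyme-free wells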
PP5 inh: PP5 phosphatase inhibitors, primary screen, biochemical, fluorescence. Serine/threonine-protein phosphatase 5 (Homo sapiens), P53041. purified PP5c, OMFP substrate fluorescence. inhibition, % at 6.7 µM. hit rate 0.18% among 320,000;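 active = inhibition above the campaign's mean inhibition across all tested compounds plus 3 SD, cut at about 9.5% in these data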;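 also: 0% = DMSO only and 100% = 100 µM cantharidin control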
Apaf-1 inh: inhibitors of human Apaf-1 apoptosome, primary screen, biochemical, DEVD-Rh110 fluorescence, uHTS | hit rate 0.71% among 330,000 | inhibition, % at 20 µM | Apoptotic protease-activating factor 1 (Homo sapiens), O14727 | AID 489030, 2010 | reconstituted apoptosome caspase-3 activity; active = inhibition of at least 40% at 20 µM;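 also: plate controls were DMSO wells for no effect and DEVD-CHO caspase inhibitor wells for full effect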
Target sequence (O14727 whole entry, looked up): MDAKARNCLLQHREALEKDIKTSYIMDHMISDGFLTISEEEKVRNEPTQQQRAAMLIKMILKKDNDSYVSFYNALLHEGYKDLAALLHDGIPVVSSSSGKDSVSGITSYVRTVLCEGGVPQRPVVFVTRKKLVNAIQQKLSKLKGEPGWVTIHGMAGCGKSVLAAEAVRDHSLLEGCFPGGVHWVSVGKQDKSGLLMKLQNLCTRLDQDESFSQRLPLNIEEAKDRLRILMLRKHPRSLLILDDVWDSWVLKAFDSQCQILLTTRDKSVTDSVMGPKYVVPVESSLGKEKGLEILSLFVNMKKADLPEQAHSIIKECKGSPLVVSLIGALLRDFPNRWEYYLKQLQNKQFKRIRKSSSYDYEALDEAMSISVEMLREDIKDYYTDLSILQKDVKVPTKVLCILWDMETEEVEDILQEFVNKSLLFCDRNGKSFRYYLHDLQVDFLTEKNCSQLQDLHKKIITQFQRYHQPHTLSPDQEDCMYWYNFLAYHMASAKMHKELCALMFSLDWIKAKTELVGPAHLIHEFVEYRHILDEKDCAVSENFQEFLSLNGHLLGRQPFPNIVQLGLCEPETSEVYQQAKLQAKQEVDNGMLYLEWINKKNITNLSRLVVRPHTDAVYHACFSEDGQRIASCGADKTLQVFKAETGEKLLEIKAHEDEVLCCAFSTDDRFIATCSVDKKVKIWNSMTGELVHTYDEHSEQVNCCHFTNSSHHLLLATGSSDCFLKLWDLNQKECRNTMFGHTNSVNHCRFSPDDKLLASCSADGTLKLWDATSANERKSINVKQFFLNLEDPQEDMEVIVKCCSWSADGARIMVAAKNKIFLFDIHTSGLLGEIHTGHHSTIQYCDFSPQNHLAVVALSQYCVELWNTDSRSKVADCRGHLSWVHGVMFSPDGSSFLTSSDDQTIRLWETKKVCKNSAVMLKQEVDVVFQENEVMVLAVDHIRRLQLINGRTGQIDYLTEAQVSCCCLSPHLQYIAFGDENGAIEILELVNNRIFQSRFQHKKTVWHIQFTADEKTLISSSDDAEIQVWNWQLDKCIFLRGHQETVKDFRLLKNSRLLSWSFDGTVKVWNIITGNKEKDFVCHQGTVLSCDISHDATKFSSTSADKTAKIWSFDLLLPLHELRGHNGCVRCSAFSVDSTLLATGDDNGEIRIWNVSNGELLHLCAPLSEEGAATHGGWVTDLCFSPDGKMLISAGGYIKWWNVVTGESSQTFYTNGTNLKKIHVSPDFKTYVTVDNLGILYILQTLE
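Material: reconstituted apoptosome with Apaf-1, cytochrome c, caspase-9, procaspase-3, dATP; medium: pH 7.5 Hepes buffer with CHAPS, BSA, DTT; also added: cytochrome c and DEVD-Rh110 substrate; timing: 30 min plus 50 min, RT; signal: Rh110 fluorescence intensity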
GSTO1 inh: inhibitors of recombinant GSTO1, primary screen, counter-screen for RBBP9 inhibitor project, biochemical, fluorescence polarization | Glutathione S-transferase omega-1 (Homo sapiens), P78417 | activity-based probe fluorescence polarization | inhibition, % at 5.96 µM | hit rate 1.1% among 300,000;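 active = inhibition above the campaign mean inhibition plus 3 SD, cut at about 35% in these data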;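 also: 0% = GSTO1-1 with DMSO and 100% = wells lacking GSTO1-1 enzyme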
An asterisk follows results filed as active; x = not tested or not shown.

SMILES	PP1 counter	TDP2 inh	PP5 inh	Apaf-1 inh	GSTO1 inh
C/C(N)=N\S(=O)(=O)c1ccc(Cl)cc1	1	-1	-2	-20	36*
O=C(O)c1cn(-c2ccc(F)cc2)c2cc(Cl)c(F)cc2c1=O	2	7	0	-10	2
Cc1cc(N/N=C/c2ccccc2Cl)nc(NCc2ccccc2)n1	17*	-19	6	8	-1
O=C(CSc1nc2ccccc2n1Cc1ccccc1Cl)N/N=C\c1cccc(Oc2ccccc2)c1	x	5	x	x	x
COc1ccc(C2CC(c3ccccc3)=NN2C(=O)CN2N=NC3C(=O)N(c4cccc(F)c4)C(=O)C32)cc1 (centres undefined)	17*	-28	2	9	-5
N#Cc1c(-c2ccccc2)nc(SCc2cccc(Cl)c2)[nH]c1=O	17*	2	0	11	-13
CCC1=NN2C(=N)/C(=C\c3ccc(SCc4ccco4)o3)C(=O)N=C2S1	3	6	2	6	-46
CC(C)C[C@@H]1NC(=O)[C@@H]2CSCCS(=O)(=O)N2C1=O	x	4	x	x	x
CC1=CC(=O)C(C(C)C)=C/C1=C(\c1cc(C(C)C)c(OP(=O)(O)O)cc1C)c1ccccc1C(=O)O	15*	12	6	8	9
CN1CCN(c2ccc(Cl)cc2NC(=O)CN2C(=O)NC(C)(c3ccccc3)C2=O)CC1 (centres undefined)	2	-1	-1	38	-9
COCCNc1nc2cc(-c3ccc(F)cc3)sc2c(=O)n1C	x	3	x	x	x
COc1ccccc1N(Cc1cc(=O)[nH]c2ccccc12)C(=O)c1cccc([N+](=O)[O-])c1	-3	-8	3	17	36*
Cc1ccc2nc(-c3ccccc3)cn2c1	1	-13	3	-4	-3
CC(=O)NCc1ccc(C(=O)CCl)cc1	-1	-11	2	-1	50*
Fc1ccc(NC(=S)Nc2cccc3ccccc23)cc1	0	6	-1	85*	-2
O=C(NCCc1c[nH]c2ccccc12)OCc1cn(Cc2ccccc2C(F)(F)F)nn1	x	-2	x	x	x
CCOC(=O)c1c(C)n(-c2ccc(C)cc2)c2c(CC(C)=O)c(Br)c(OC)c(O)c12	-4	-4	1	-5	2
CC(C)(C)c1ccc(COn2c(=O)c(-c3ccco3)[n+]([O-])c3ccccc32)cc1	6	-1	-3	16	43*
CCc1nn(CCCC(=O)NCc2ccccc2Br)c(=O)c2cc3occc3n12	-1	12	-2	46*	-3
O=C(C1=C(O)C(=O)N(CCN2CCOCC2)C1c1cccc(Br)c1)c1cc2ccccc2o1 (centres undefined)	19*	-3	1	12	-5
CCc1nnc(NC(=O)C(NC(=O)c2ccccc2Cl)C(C)C)s1 (centres undefined)	-3	2	3	-21	7
Cc1ccc(/C=C2\SC(=S)N(NS(=O)(=O)c3ccc(C)cc3)C2=O)cc1	5	-5	4	5	30
CCC(CO)Oc1cc(NCc2ccc(F)cc2)c2ncn(C(C)C)c2c1 (centres undefined)	x	10	x	43*	x
COCCN1C(=O)[C@H]2C[C@@]13O[C@H](C1CCCCC1)N=C3CC1c3ccccc3C[C@@]12C (some centres undefined)	x	6	x	x	x
O=C(N/N=C/c1ccncc1)c1ccc(NC(=O)c2ccc(Cl)cc2)cc1	30*	-1	1	4	-4
SMILES	PP1 counter	TDP2 inh	PP5 inh	Apaf-1 inh	GSTO1 inh
CCc1n[nH]c(=S)n1/N=C/c1cccc2ccccc12	-2	-23	1	4	12
Cc1ccc(NC(=O)COC(=O)c2ccc([N+](=O)[O-])s2)c(C)c1	0	10	1	6	35*
O=C(NC1CCCCN(Cc2ccc(Cl)cc2)C1=O)c1ccc(F)cc1 (centres undefined)	x	6	x	x	x
Cc1c(C(c2ccccc2O)c2c(C)n(C)n(-c3ccccc3)c2=O)c(=O)n(-c2ccccc2)n1C	-6	9	-1	-7	0
O=C(Cn1cc(C(=O)COc2ccccc2)c2ccccc21)NCc1ccco1	17*	4	-1	3	-4
CCCCC1=CC2=C(c3ccco3)C(=O)C(C)(OC(=O)c3ccc(OC)cc3)C(=O)C2=CN1Cc1ccccc1 (centres undefined)	13	-4	0	22	17
C=CCCC1CN(Cc2ccc(OC)cc2)S(=O)(=O)c2c(Oc3cc(C)c(C)c(C)c3)cccc2O1 (centres undefined)	x	4	x	x	x
COc1ccccc1NS(=O)(=O)c1cccc(C(=O)N2CCN(C/C=C/c3ccccc3)CC2)c1	-7	-5	3	46*	-4
Nc1c(N)c2ccccc2oc1=O	-2	-7	-1	-12	10
NC(=O)CC(NC(=O)c1ccccc1)c1ccc(N2CCC(N3CCCC3)CC2)c([N+](=O)[O-])c1 (centres undefined)	-1	-10	1	8	0
CN(C(=O)COC(=O)c1cc(S(=O)(=O)N2CCOCC2)c(Cl)cc1Cl)C1CCS(=O)(=O)C1 (centres undefined)	-4	-5	1	-156	54*
O=C(COC(=O)c1ccc([N+](=O)[O-])s1)c1ccc[nH]1	x	35*	x	33	x
CC(C)c1ccc(NS(=O)(=O)c2ccc(-n3cccn3)cc2)cc1	1	4	5	22	35*
COC(CNC(=O)c1cccnc1)OC	-2	-3	-1	-4	3
CCOc1ccc(-n2c(-c3ccccc3)nnc2-c2ccccc2)cc1	16*	2	1	5	-2
c1cc2c3c(cccc3c1)C(N1CCCCC1)=N2	-2	x	0	91*	4
C[C@H](O)[C@@H]1C(=O)N2CCc3c([nH]c4c(-c5ccccc5)cccc34)[C@@H]2C[C@@H]1N(C)C(=O)OCc1ccccc1	x	-14	x	x	x
Cc1ccc(C(=O)N2CCN(c3cccc(Cl)c3)CC2)cc1C	-1	1	2	-1	3
CC(C)c1ccc2c(c1)C1(NN=C(c3ccccc3)S1)C(=O)N2 (centres undefined)	16*	4	3	7	-23
COc1ccc(C2CC(c3ccccc3)=NN2C(=O)c2ccc(F)cc2)cc1 (centres undefined)	-2	6	2	20	-2
O=C(NCC1CCCO1)c1ccccc1 (centres undefined)	-2	3	-1	-6	-4
Cc1c(C(=O)O)cccc1-c1ccc(/C=C2\SC(=O)NC2=O)o1	-8	0	-4	23	35*
CC(=O)N1N=C(c2ccc3nccnc3c2)CC1c1ccccc1 (centres undefined)	-1	5	1	-1	8
CCc1ccc(NC(=O)NNC(=O)c2cc3ccccc3cc2O)cc1	15*	-13	0	10	0
CCOc1ccccc1/C=N\Nc1cnn(Cc2ccccc2)c(=O)c1Cl	16*	2	5	28	-5
O=C(CCl)Nc1cn(-c2ccccc2)nc1-c1ccccc1	2	2	2	14	51*
CC(=O)N(\C=C/C=C/C=C1\Sc2ccccc2C1=O)c1ccccc1	5	3	5	28	-7
COc1ccccc1NS(=O)(=O)c1cc(C(=O)N2CCN(C/C=C/c3ccccc3)CC2)ccc1C	0	7	1	34	-6
